Rows were chosen to be rich in hits. Some 1.8% of all compounds tested hit in one or more screens of this group.
HNF4A DNA FP: change in binding of human HNF4A to DNA, primary screen, biochemical, fluorescence polarization, FITC-DNA. Hepatocyte nuclear factor 4-alpha (Homo sapiens), P41235. 1 h. activity change, % at 10 µM. 360,000 compounds, 0.3% hits. AID 1224865, 2016; in the data active = activity change above about 30%, passing the limit was not always enough
Rpn11 inh: Rpn11 (PSMD14) deubiquitinase inhibitors, primary screen, biochemical, fluorescence polarization, uHTS. human 26S proteasome, Ub4-pepOG fluorescence polarization; 20S core pre-blocked with epoxomicin. calls only at 20 µM. 360,000 compounds, 0.59% hits;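 active = inhibition at 20 µM, scaled to each plate's controls, above about 33%, limit read from the data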
UBC9 SUMO inh: inhibitors of in vitro SUMOylation cascade, primary screen, biochemical, HTRF, uHTS; SUMO-conjugating enzyme UBC9 (Homo sapiens), P63279; HTRF SUMOylation assay, SAE1/SAE2 + UBC9; inhibition, % at 35 µM; 290,000 compounds, 0.36% hits; in the data active = inhibition above about 50%, passing the limit was not always enough
TPT1 inh: Candida albicans TPT1 enzyme inhibitors, primary screen, biochemical, fluorescence polarization. inhibition, % at 5 µM. recombinant caTPT1, FP RNA substrate dephosphorylation. 300,000 compounds, 0.81% hits. tRNA 2'-phosphotransferase TPT1 (Candida albicans SC5314);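 active = inhibition above the mean of all tested compounds plus 3 SD, set per screening campaign, cut at about 24% in these data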;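 also: plate controls were DMSO alone for no effect and ferristatin control at 100 nM for full effect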
SENP1 inh: human SENP1 catalytic domain inhibitors, primary screen, biochemical, FRET, uHTS | Sentrin-specific protease 1 (Homo sapiens), Q9P0U3 | recombinant SENP1 catalytic domain, CyPet-SUMO1-YPet FRET cleavage | inhibition, % at 10 µM | 360,000 compounds, 0.21% hits;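 active = inhibition at least 30% at 10 µM, raw YFP signal under a set limit, fluorescence ratio 0.5 to 1.5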;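 also: 0% = enzyme with DMSO and 100% = no enzyme wells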
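Test system: human SENP1 catalytic domain; medium: Tris pH 8 buffer plus EDTA, NaCl, BME, BSA, NP40, catalase; incubation: 50 min reaction at room temperature; technique: FRET, CFP and YFP emission; controls: no-enzyme low control and enzyme-plus-DMSO high control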
CSN inh: inhibitors of CSN-mediated cullin deneddylation, primary screen, biochemical, fluorescence polarization, uHTS. COP9 signalosome complex subunit 5 (Homo sapiens), Q92905. Purified CSN, SCF-Nedd8-OG deneddylation. inhibition, % at 12.5 µM. 360,000 compounds, 0.38% hits. AID 651999, 2013;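 active = pattern-corrected inhibition above about 35%, with an unprinted fluorescence ratio check between 0.5 and 1.5, limit read from the data, passing the limit was not always enough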;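 also: 0% = enzyme with substrate and 100% = substrate without enzyme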
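Assay system: HEK293T-derived human Csn5 enzyme; quantity: 0.24 nM enzyme; medium: Tris/NaCl/DTT buffer, pH 7.5; also added: substrate SCFSkp2-Nedd8OG, 10 nM; doses: 12.5 µM compound; schedule: 90 min reaction at room temperature; signal: FP; read-out: % inhibition of substrate cleavage by Csn5; benchmarks: substrate-only high control, full reaction low control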
Rpn11 inh conf: Rpn11 (PSMD14) deubiquitinase inhibitors, confirmation, biochemical, fluorescence polarization, single concentration. shares compounds with Rpn11 inh. purified human 26S proteasome, Ub4-pepOG fluorescence polarization; proteasome pretreated with epoxomicin. inhibition, % at 20 µM. 1,900 compounds, 29% hits. AID 602318, 2012
MMP-2 counter: MMP-2 enzyme inhibition, confirmation, counter-screen for RPN11 inhibitor project, biochemical, fluorescence, single concentration | shares compounds with Rpn11 inh | recombinant MMP-2, FRET peptide cleavage fluorescence | inhibition, % at 20 µM | 1,900 compounds, 4% hits | AID 602330, 2012;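 also: human MMP-2 activated beforehand with APMA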
Target sequence (P08253 whole entry, looked up): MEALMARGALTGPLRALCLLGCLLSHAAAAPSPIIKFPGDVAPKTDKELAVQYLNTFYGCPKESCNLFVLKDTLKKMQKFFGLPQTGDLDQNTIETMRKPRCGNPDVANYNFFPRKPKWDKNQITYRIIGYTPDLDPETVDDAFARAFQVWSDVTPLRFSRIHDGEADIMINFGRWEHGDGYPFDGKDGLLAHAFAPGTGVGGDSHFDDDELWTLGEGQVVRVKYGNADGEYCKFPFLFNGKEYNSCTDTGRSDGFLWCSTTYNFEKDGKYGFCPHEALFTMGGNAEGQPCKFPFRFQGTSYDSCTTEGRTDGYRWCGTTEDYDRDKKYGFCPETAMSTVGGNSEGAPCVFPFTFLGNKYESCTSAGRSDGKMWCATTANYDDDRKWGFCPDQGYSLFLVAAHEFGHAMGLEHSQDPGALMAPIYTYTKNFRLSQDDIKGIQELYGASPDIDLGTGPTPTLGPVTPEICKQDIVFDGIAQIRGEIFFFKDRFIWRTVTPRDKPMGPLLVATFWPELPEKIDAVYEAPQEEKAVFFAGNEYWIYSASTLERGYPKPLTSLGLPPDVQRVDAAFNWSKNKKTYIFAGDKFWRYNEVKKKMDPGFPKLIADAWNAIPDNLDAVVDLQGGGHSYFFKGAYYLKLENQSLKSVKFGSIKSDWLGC
Thrombin FP: bovine thrombin protease inhibition, confirmation, counter-screen for Rpn11 inhibitor project, biochemical, fluorescence polarization, single concentration | shares compounds with Rpn11 inh | bovine thrombin cleavage of Ub4-pepOG | inhibition, % at 20 µM | 1,900 compounds, 13% hits;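 active = mean inhibition at least 40% at 20 µM, or signal 3 deviations below plate average, so some actives read negative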;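 also: plate controls were thrombin with DMSO for no effect and buffer wells lacking thrombin for full effect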
The depositor's hits bear a star; i = inactive; · = no result given; + = active, no number. Rule as the data show it, unless noted: active = inhibition above about 40%; inactive = the rest.

SMILES | HNF4A DNA FP | Rpn11 inh | UBC9 SUMO inh | TPT1 inh | SENP1 inh | CSN inh | Rpn11 inh conf | MMP-2 counter | Thrombin FP
CCCS(=O)(=O)NC(=O)C1(C)CCCN(C(=O)c2cccc(C)c2C)C1 (stereo not given) | -3 | i | · | · | 0 | -6 | · | · | ·
CCOc1cc(C(=O)NCc2ccc(F)cc2)ccc1OCC(=O)N1CCCCC1 | 2 | i | · | · | 1 | -5 | · | · | ·
C(=Nc1ccc(N2CCOCC2)cc1)c1c[nH]c2ccccc12 | -1 | i | 16 | 0 | 2 | 104 | · | · | ·
O=C(Nc1ccc(S(=O)(=O)O)cc1)c1ccc2c(c1)S(=O)(=O)c1ccccc1C2=O | 2 | i | · | -5 | 2 | 0 | · | · | ·
CCN(CC)c1ccc(-c2nn3c(-c4ccccc4OC)nnc3s2)cc1 | -1 | i | -4 | 2 | -34 | 1 | · | · | ·
O=C(Nc1nc2ccsc2c(=O)s1)c1ccc(F)cc1 | 4 | + | -29 | -1 | -33 | 20 | 35 | -32 | -16
O=C(Nc1ccccc1-c1nc2ccccc2s1)C1=COCCO1 | -5 | + | 45 | -2 | 1 | 3 | 4 | 10 | -12
COc1ccc(C2CC(c3cccs3)=NN2C(=O)COC(=O)c2cncc(Br)c2)cc1OC (stereo not given) | 4 | + | 8 | 4 | -8 | 11 | 22 | 63* | 4
CC(C)c1ccc(OCC(=O)N(Cc2ccccc2)c2ccccn2)cc1 | 2 | + | 14 | -1 | 1 | 0 | 5 | -19 | 7
O=C(Nc1ccc(N2CCCC2)cc1)c1cc2ccccc2o1 | 11 | + | -4 | 2 | 1 | 19 | 23 | 6 | 0
Cc1nc(NC(=O)/C=C/c2ccccc2)sc1C(=O)Nc1ccccc1Cl | -3 | + | 27 | 1 | 1 | 9 | 38 | -41 | -17
O=C(N/N=C/c1ccc2c(c1)OCO2)c1sc2cc(Cl)ccc2c1Cl | 4 | + | 0 | 1 | 1 | 0 | 3 | -31 | -1
O=C(O)c1ccc(/C=C/c2nc3sc4c(c3c(=O)[nH]2)CCC4)cc1 | 3 | + | 8 | 2 | -32 | 7 | 91* | -57 | 40*
COc1cc(/C=C2\SC(=S)N(c3cccnc3)C2=O)ccc1O | 0 | · | 15 | 23 | 41 | 149 | · | · | ·
CCn1c(=O)cc(C(F)(F)F)[nH]c1=S | -1 | + | 10 | -2 | -7 | -1 | -2 | 9 | -10
COc1ccccc1C(=O)Nc1nnc(SCC(=O)Nc2ccc3c(c2)oc2ccccc23)s1 | 12 | + | 11 | 7 | -1 | 3 | 23 | -24 | -2
O=C(/C=C/c1ccc([N+](=O)[O-])cc1)c1ccccc(=O)c1O | -1 | + | · | · | -35 | 18 | -2 | -2 | -15
